Activity calls are given as the source filed them. The calls are words filed in the database; no cut-off is given here.
Tests used:
[1] = biological target: T1, Androgen receptor/Baculoviral IAP repeat-containing protein 2 (Homo sapiens, UniProt P10275+Q13490); experiment: Induction of AR/cIAP1 interaction in human 22Rv1 cells assessed as ubiquitin proteasome system mediated androgen receptor protein degradation at 1 to 3 uM after 6 hrs by Western blot analysis; type: cell-based
In short: (§1)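 22Rv1 cells were treated with compound, or with separate ligands (30 μM or 3 μM each), for 6 h. Lysates in SDS buffer (0.1 M Tris pH 8.0, 1% SDS) were normalized by BCA, run on SDS-PAGE and immunoblotted. AR/GAPDH ratio was normalized to vehicle as 100. DC50 is the concentration giving 50% AR reduction; means ± SD, n = 3; t-test against vehicle.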

[2] = biological target: T1, Androgen receptor/Baculoviral IAP repeat-containing protein 2; experiment: Induction of AR/cIAP1 interaction in human 22Rv1 cells assessed as ubiquitin proteasome system mediated androgen receptor protein degradation at 3 uM after 6 hrs by Western blot analysis; type: cell-based; in short: as §1
[3] = biological target: T1, Androgen receptor/Baculoviral IAP repeat-containing protein 2; experiment: Induction of AR/cIAP1 interaction in human 22Rv1 cells assessed as ubiquitin proteasome system mediated androgen receptor protein degradation at 3 uM by Western blot analysis; type: cell-based; details: TDE = time-dependent effect; in short: as §1
[4] = biological target: T1, Androgen receptor/Baculoviral IAP repeat-containing protein 2; experiment: Induction of AR/cIAP1 interaction in human 22Rv1 cells assessed as ubiquitin proteasome system mediated androgen receptor protein degradation at 3 uM in presence of proteasome inhibitor MG132 after 6 hrs by Western blot analysis; type: cell-based
In short: (§2)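 22Rv1 or VCaP cells were given 3 μM degrader with or without 10 μM proteasome inhibitor over a time course. AR was detected by Western blot (SDS lysis, BCA normalization) and AR/GAPDH was normalized to vehicle as 100. Means ± SD, n = 3.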

[5] = biological target: T1, Androgen receptor/Baculoviral IAP repeat-containing protein 2; experiment: Induction of AR/cIAP1 interaction in human VCaP cells assessed as ubiquitin proteasome system mediated androgen receptor protein degradation at 3 uM in presence of proteasome inhibitor MG132 after 6 hrs by Western blot analysis; type: cell-based; in short: as §2
[6] = biological target: T1, Androgen receptor/Baculoviral IAP repeat-containing protein 2; experiment: Induction of AR/cIAP1 interaction in human VCaP cells assessed as ubiquitin proteasome system mediated androgen receptor protein degradation by measuring reduction in DHT-stimulated PSA mRNA expression at 3 uM after 24 hrs by qPCR analysis; type: cell-based
In short: (§3)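 VCaP cells were held 2 days in phenol red-free RPMI + 5% charcoal-stripped FBS, then given 1 nM DHT with or without 3 μM compound for 24 h. RNA was isolated and cDNA made from 1 μg with oligo-dT. qPCR used the comparative Ct method, with values relative to vehicle = 1. Means ± SD, n = 3.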

[7] = biological target: T1, Androgen receptor/Baculoviral IAP repeat-containing protein 2; experiment: Induction of AR/cIAP1 interaction in human VCaP cells assessed as ubiquitin proteasome system mediated androgen receptor protein degradation by measuring reduction in DHT-stimulated TMPRSS2 mRNA expression at 3 uM after 24 hrs by qPCR analysis; type: cell-based; in short: as §3
[8] = biological target: T1, Androgen receptor/Baculoviral IAP repeat-containing protein 2; experiment: Induction of AR/cIAP1 interaction in human VCaP cells assessed as ubiquitin proteasome system mediated androgen receptor protein degradation by measuring reduction in DHT-stimulated KLK2 mRNA expression at 3 uM after 24 hrs by qPCR analysis; type: cell-based; in short: as §3
[9] = biological target: T1, Androgen receptor/Baculoviral IAP repeat-containing protein 2; experiment: Induction of AR/cIAP1 interaction in human VCaP cells assessed as ubiquitin proteasome system mediated androgen receptor protein degradation by measuring reduction in DHT-stimulated NKX3.1 mRNA expression at 3 uM after 24 hrs by qPCR analysis; type: cell-based; in short: as §3
VCaP [10] = experiment: Cytotoxicity against human VCaP cells at 3 uM after 48 hrs by WST-8 assay; type: functional, cell-based
In short: (§4)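 Seeded at 5 × 10^3 cells/well; compound added after 24 h and incubated 48 h. WST-8 reagent then added for 0.5 h at 37 °C, 5% CO2, with absorbance read at 450 nm. A549, PC-3, LNCaP and VCaP were kept in RPMI-1640 + 10% FBS; HT1080 in DMEM + 10% FBS. Means ± SD, n = 3; Student's t-test against vehicle.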

LNCaP = experiment: Cytotoxicity against human LNCAP cells expressing androgen receptor at 3 uM after 48 hrs by WST-8 assay; type: functional, cell-based; in short: as §4
PC-3 [11] = experiment: Cytotoxicity against human PC3 cells at 3 uM after 48 hrs by WST-8 assay; type: functional, cell-based; in short: as §4
A549 [12] = experiment: Cytotoxicity against human A549 cells at 3 uM after 48 hrs by WST-8 assay; type: functional, cell-based; in short: as §4
HT-1080 [13] = experiment: Cytotoxicity against human HT1080 cells at 3 uM after 48 hrs by WST-8 assay; type: functional, cell-based; in short: as §4
PC-3 [14] = experiment: Cytotoxicity against human PC3 cells at 100 uM after 6 hrs by WST-8 assay; type: functional, cell-based
In short: (§5)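 WST-8 viability read at 450 nm after 6 h exposure to 100 μM compound. Reagent incubated 0.5 h at 37 °C. A549 and PC-3 were kept in RPMI-1640 + 10% FBS; HT1080 in DMEM + 10% FBS.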

A549 [15] = experiment: Cytotoxicity against human A549 cells at 100 uM after 6 hrs by WST-8 assay; type: functional, cell-based; in short: as §5
HT-1080 [16] = experiment: Cytotoxicity against human HT1080 cells at 100 uM after 6 hrs by WST-8 assay; type: functional, cell-based; in short: as §5
VCaP [17] = experiment: Induction of morphological changes in human VCaP cells at 3 uM after 24 hrs by phase contrast microscopic analysis; type: functional, cell-based
In short: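 VCaP cells were treated 24 h with 3 μM compound and imaged by phase-contrast microscopy.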

VCaP [18] = experiment: Induction of apoptosis in human VCaP cells assessed as caspase-3 activation at 1 to 3 uM after 24 hrs by Western blot analysis; type: functional, cell-based
In short: (§6)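 VCaP cells were treated 24 h with compound, or with 3 μM compound plus graded pan-caspase inhibitor. Cleaved caspase-3 and cleaved PARP were detected by Western blot of SDS lysates normalized by BCA.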

VCaP [19] = experiment: Induction of apoptosis in human VCaP cells assessed as increase in cleaved PARP levels at 1 to 3 uM after 24 hrs by Western blot method; type: functional, cell-based; in short: as §6
VCaP [20] = experiment: Induction of apoptosis in human VCaP cells assessed as caspase-3 activation at 1 to 3 uM in presence of pan-caspase inhibitor zVAD-FMK after 24 hrs by Western blot analysis; type: functional, cell-based; in short: as §6
VCaP [21] = experiment: Induction of apoptosis in human VCaP cells assessed as increase in cleaved PARP levels at 1 to 3 uM in presence of pan-caspase inhibitor zVAD-FMK after 24 hrs by Western blot analysis; type: functional, cell-based; in short: as §6
VCaP [22] = experiment: Induction of apoptosis in human VCaP cells assessed as viable cells at 3 uM after 24 hrs by Annexin V-FITC/propidium iodide staining-based flow cytometry (reference value: 98.9%); type: functional; details: read-out: Activity
VCaP [23] = experiment: Induction of apoptosis in human VCaP cells assessed as early apoptotic cells at 3 uM after 24 hrs by Annexin V-FITC/propidium iodide staining-based flow cytometry (reference value: 0.5%); type: functional
VCaP [24] = experiment: Induction of apoptosis in human VCaP cells assessed as late apoptotic cells at 3 uM after 24 hrs by Annexin V-FITC/propidium iodide staining-based flow cytometry (reference value: 0.1%); type: functional
VCaP [25] = experiment: Induction of apoptosis in human VCaP cells assessed as necrotic cells at 3 uM after 24 hrs by Annexin V-FITC/propidium iodide staining-based flow cytometry (reference value: 0.5%); type: functional
VCaP [26] = experiment: Induction of apoptosis in human VCaP cells assessed as viable cells at 3 uM in presence of pan-caspase inhibitor zVAD-FMK after 24 hrs by Annexin V-FITC/propidium iodide staining-based flow cytometry (reference value: 98.9%); type: functional; details: read-out: Activity
VCaP [27] = experiment: Induction of apoptosis in human VCaP cells assessed as early apoptotic cells at 3 uM in presence of pan-caspase inhibitor zVAD-FMK after 24 hrs by Annexin V-FITC/propidium iodide staining-based flow cytometry (reference value: 0.5%); type: functional
VCaP [28] = experiment: Induction of apoptosis in human VCaP cells assessed as late apoptotic cells at 3 uM in presence of pan-caspase inhibitor zVAD-FMK after 24 hrs by Annexin V-FITC/propidium iodide staining-based flow cytometry (reference value: 0.1%); type: functional
VCaP [29] = experiment: Induction of apoptosis in human VCaP cells assessed as necrotic cells at 3 uM in presence of pan-caspase inhibitor zVAD-FMK after 24 hrs by Annexin V-FITC/propidium iodide staining-based flow cytometry (reference value: 0.5%); type: functional
VCaP [30] = experiment: Induction of apoptosis in human VCaP cells assessed as caspase-3 activation at 3 uM in presence of proteasome inhibitor MG132 after 9 hrs by Western blot method; type: functional, cell-based
In short: (§7)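 VCaP cells were incubated 9 h with 3 μM compound and/or 10 μM proteasome inhibitor. Apoptotic markers were assessed by Western blot.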

VCaP [31] = experiment: Induction of apoptosis in human VCaP cells assessed as increase in cleaved PARP levels at 3 uM in presence of proteasome inhibitor MG132 after 9 hrs by Western blot method; type: functional, cell-based; in short: as §7

T1 sequence (P10275 whole entry, looked up): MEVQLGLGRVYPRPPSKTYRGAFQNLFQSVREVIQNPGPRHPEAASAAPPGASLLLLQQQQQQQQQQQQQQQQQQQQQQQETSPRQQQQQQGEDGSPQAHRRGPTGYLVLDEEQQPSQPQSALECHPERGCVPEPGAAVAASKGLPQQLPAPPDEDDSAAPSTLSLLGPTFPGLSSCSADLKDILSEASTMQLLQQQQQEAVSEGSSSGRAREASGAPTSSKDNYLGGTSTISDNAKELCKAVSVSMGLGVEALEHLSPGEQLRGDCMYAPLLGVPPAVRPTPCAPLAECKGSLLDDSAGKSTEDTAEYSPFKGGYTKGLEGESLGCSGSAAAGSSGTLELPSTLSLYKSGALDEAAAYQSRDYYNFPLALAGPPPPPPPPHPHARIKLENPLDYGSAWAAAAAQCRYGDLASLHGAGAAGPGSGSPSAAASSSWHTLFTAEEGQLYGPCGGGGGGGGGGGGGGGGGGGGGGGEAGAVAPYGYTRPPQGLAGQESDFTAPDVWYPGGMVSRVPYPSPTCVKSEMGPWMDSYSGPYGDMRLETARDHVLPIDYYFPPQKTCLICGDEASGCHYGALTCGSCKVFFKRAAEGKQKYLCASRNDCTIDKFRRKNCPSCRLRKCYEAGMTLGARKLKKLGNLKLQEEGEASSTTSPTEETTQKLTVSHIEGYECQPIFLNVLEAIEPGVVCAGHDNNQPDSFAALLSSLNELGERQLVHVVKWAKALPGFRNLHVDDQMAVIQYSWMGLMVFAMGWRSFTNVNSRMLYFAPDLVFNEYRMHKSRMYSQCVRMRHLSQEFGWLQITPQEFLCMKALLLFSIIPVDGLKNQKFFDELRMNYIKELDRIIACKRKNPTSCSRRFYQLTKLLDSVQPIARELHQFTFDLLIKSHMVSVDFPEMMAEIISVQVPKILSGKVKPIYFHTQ
T1 sequence (Q13490 whole entry, looked up): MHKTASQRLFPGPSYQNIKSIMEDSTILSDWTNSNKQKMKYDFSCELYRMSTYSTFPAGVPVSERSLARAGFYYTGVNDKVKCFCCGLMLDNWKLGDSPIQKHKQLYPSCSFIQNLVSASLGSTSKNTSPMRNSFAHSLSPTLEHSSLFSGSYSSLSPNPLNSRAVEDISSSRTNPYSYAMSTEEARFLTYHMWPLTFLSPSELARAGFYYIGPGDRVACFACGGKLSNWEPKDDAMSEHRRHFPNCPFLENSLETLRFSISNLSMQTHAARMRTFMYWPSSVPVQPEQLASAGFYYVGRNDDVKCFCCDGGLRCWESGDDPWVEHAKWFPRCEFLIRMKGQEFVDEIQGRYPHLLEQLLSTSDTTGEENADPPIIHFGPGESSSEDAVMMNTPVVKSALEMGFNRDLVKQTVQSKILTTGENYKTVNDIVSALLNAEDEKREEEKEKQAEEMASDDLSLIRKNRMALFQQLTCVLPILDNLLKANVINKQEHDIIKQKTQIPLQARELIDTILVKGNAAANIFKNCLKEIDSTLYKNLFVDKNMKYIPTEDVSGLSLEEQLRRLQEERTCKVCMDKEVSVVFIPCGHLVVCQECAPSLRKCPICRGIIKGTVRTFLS

Activity [1]: Active
Activity [2]: Active
Activity [3]: Tde
Activity [4]: inactive
Activity [5]: inactive
Activity [6]: Active
Activity [7]: Active
Activity [8]: Active
Activity [9]: Active
SMILES: CN[C@@H](C)C(=O)N[C@H](C(=O)N1CCC[C@H]1c1nc(C(=O)c2cccc(OCCOCCOCCOCCOc3ccc(Cn4c(C)c(C#N)c(-c5ccc(C#N)cc5)c4C)cc3)c2)cs1)C1CCCCC1
Activity (VCaP [10]): Active
Activity (LNCaP): Active
Activity (PC-3 [11]): inactive
Activity (A549 [12]): inactive
Activity (HT-1080 [13]): inactive
Activity (PC-3 [14]): Active
Activity (A549 [15]): Active
Activity (HT-1080 [16]): Active
Activity (VCaP [17]): Active
Activity (VCaP [18]): Active
Activity (VCaP [19]): Active
Activity (VCaP [20]): inactive
Activity (VCaP [21]): inactive
viability at 3 µM (VCaP [22]): 87.7%
Activity (VCaP [23]): 11.6%
Activity (VCaP [24]): 0.4%
Activity (VCaP [25]): 0.3%
viability at 3 µM (VCaP [26]): 96.8%
Activity (VCaP [27]): 1.5%
Activity (VCaP [28]): 0.6%
Activity (VCaP [29]): 1.1%
Activity (VCaP [30]): inactive
Activity (VCaP [31]): inactive

— ChEMBL document CHEMBL4219028, “Development of Protein Degradation Inducers of Androgen Receptor by Conjugation of Androgen Receptor Ligands and Inhibitor of Apoptosis Protein Ligands” (J Med Chem, 2018)
